Measured values: ChEMBL document CHEMBL5649170, “Sustained microglial depletion with CSF1R inhibitor impairs parenchymal plaque development in an Alzheimer's disease model” (Nat Commun, 2019)
pIC50: −log10 of the molar value.

Assays:
[1] = Effect on Pcdhac1 gene expression in wildtype mouse hippocampus assessed as percent change in Reads Per kilo base per Million mapped reads at 1200 ppm administered as rodent chow starting from 1.5 months and measured after 7 months by RNA-Seq analysis (reference value: 88.246 to 122.665 %); assay type: functional; conditions: route po, time 5.5 months, 4015 h
Mus musculus [2] = assay: (§1) Antialzheimer activity in 5XFAD mouse assessed as iron reactivity by measuring hemosiderin intensity of prussian blue staining in […] cortex at 1200 ppm administered as rodent chow starting from 1.5 months and measured after 7 months by confocal microscopic analysis (reference value: 0.1 to 4.791 a.u.); assay type: functional; conditions: route po, time 5.5 months, 4015 h
Summary of the method: (§2)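 Wild-type or 5xFAD mice fed PLX5622 (1200 ppm) in AIN-76A chow from 1.5 months of age, examined in 4- and 7-month-old cohorts. Brain sections stained with a Prussian blue kit per kit instructions to detect iron deposits (microbleeds).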

[3] = molecular target: Calcium/calmodulin-dependent protein kinase type II subunit delta (Homo sapiens, UniProt Q13557); assay: Inhibition of CAMK2D (unknown origin)
[4] = molecular target: Proto-oncogene tyrosine-protein kinase Src (Homo sapiens, UniProt P12931); assay: Inhibition of SRC (unknown origin)
Sequence of Proto-oncogene tyrosine-protein kinase Src (P12931 2-536 limits assumed): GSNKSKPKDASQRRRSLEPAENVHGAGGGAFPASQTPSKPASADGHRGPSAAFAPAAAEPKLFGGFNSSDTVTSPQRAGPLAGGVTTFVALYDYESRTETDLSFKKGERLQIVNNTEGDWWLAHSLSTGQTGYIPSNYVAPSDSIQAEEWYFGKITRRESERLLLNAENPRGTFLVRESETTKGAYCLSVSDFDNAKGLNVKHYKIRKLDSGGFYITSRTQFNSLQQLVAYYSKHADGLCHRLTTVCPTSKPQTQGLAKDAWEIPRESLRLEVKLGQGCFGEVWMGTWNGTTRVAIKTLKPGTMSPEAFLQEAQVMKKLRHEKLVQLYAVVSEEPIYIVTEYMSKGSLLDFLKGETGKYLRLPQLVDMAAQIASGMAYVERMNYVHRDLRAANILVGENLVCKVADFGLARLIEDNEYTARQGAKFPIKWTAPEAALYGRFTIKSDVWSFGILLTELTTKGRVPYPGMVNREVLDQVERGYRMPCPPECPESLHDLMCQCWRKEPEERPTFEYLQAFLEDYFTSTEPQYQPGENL

[5] = molecular target: G protein-coupled receptor kinase 4 (Homo sapiens, UniProt P32298); assay: Inhibition of GRK4 (unknown origin)
[6] = molecular target: Phosphatidylinositol 4,5-bisphosphate 3-kinase catalytic subunit gamma isoform (Homo sapiens, UniProt P48736); assay: Inhibition of PIK3CG (unknown origin)
Sequence of Phosphatidylinositol 4,5-bisphosphate 3-kinase catalytic subunit gamma isoform (P48736 whole entry, canonical isoform): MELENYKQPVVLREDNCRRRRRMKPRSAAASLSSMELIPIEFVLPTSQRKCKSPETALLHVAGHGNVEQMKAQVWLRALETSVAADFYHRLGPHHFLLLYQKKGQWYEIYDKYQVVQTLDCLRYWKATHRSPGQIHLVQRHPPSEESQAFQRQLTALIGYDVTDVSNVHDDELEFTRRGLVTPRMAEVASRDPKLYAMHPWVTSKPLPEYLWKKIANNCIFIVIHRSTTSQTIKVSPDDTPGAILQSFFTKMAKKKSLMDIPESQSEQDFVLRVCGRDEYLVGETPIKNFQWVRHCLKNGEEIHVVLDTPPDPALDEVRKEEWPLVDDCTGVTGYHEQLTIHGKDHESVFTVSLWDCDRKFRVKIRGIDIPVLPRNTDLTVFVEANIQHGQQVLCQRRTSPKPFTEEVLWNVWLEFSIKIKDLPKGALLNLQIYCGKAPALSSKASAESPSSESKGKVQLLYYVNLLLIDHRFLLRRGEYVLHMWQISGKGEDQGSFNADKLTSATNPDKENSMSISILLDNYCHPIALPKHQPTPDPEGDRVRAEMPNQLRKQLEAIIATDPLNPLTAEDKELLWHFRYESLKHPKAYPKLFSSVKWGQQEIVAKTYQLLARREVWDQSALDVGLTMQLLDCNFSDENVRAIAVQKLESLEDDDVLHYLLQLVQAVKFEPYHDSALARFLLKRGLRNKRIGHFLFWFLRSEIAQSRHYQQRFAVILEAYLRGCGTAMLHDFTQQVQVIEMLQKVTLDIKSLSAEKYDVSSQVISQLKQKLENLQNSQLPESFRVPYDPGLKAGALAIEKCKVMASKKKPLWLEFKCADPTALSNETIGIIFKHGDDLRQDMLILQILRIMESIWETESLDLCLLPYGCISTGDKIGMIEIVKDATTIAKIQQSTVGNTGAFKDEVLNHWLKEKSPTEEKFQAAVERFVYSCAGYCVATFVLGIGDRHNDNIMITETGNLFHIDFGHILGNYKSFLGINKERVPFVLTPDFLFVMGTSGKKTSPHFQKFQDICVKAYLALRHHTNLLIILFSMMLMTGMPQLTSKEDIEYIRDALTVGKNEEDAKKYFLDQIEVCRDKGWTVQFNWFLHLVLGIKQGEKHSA

[7] = molecular target: Mitogen-activated protein kinase kinase kinase kinase 5 (Homo sapiens, UniProt Q9Y4K4); assay: Inhibition of MAP4K5 (unknown origin)
Sequence of Mitogen-activated protein kinase kinase kinase kinase 5 (Q9Y4K4 whole entry): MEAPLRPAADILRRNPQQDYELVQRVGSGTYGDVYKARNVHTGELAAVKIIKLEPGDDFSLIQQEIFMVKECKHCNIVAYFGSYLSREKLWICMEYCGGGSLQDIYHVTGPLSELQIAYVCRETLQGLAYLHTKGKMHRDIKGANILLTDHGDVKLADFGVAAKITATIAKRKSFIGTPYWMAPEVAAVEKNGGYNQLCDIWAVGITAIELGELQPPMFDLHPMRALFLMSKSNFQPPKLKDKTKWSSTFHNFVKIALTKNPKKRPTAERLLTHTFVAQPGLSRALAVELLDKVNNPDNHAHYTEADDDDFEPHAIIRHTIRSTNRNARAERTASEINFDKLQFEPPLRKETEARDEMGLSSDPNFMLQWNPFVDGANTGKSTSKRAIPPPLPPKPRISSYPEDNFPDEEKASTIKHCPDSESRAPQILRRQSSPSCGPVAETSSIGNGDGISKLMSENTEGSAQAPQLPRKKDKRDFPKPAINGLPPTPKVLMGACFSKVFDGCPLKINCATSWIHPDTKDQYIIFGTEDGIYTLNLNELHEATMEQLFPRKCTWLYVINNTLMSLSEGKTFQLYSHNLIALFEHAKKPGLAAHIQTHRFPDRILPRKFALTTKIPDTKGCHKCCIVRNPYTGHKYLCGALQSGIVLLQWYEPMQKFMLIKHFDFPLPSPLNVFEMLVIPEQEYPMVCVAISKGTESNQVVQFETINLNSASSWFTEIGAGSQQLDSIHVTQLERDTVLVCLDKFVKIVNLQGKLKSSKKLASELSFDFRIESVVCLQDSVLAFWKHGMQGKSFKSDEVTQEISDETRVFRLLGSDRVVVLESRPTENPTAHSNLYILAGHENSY

Mus musculus [8] = assay: as §1, with “4” for “7”, “8.816” for “4.791”; assay type: functional; conditions: route po, time 2.5 months, 1825 h; summary of the method: as §2
Mus musculus [9] = assay: Antialzheimer activity in 5XFAD mouse assessed as proportion of time spent freezing at 1200 ppm administered as rodent chow for 10 to 24 weeks by […] (reference value: 0.00 to 0.43); assay type: functional; conditions: route po, time 10-24 weeks
[10] = molecular target: T1, Macrophage colony-stimulating factor 1 receptor (Mus musculus) (UniProt P09581); assay: In vivo inhibition of CSF1R in wildtype mouse assessed as microglial elimination in cortex at 1200 ppm administered as rodent chow for 10 weeks by […] based confocal microscopic analysis relative to control; assay type: functional; design: scale not given: the % may be the effect or the level left; conditions: route po
T1 sequence (whole entry): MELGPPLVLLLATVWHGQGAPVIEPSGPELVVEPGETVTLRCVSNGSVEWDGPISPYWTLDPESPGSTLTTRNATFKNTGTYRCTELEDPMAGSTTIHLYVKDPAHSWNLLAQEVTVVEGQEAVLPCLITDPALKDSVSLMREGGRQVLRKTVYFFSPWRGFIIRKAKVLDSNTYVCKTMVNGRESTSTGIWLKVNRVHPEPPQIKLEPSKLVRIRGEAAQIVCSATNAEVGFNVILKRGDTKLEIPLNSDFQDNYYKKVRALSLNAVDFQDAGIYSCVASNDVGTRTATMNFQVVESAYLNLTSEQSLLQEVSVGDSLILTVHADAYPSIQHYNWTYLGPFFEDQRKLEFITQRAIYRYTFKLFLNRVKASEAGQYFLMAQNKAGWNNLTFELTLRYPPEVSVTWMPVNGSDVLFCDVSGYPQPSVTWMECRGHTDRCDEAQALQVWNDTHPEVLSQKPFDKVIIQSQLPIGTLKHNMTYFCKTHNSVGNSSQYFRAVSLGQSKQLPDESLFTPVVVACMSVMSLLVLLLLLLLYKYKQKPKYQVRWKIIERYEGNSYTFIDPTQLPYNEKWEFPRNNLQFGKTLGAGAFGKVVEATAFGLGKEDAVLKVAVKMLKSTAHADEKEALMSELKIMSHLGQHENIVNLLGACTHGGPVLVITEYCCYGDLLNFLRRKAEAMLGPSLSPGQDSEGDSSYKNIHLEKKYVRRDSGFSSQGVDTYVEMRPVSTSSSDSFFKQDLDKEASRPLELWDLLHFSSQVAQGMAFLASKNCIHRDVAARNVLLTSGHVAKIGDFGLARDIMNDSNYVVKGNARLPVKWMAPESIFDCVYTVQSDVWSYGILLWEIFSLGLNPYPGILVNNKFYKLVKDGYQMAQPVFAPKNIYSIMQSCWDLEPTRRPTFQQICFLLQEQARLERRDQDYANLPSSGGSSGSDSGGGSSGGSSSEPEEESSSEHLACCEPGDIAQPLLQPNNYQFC

[11] = molecular target: Dual specificity tyrosine-phosphorylation-regulated kinase 4 (Homo sapiens, UniProt Q9NR20); assay: Inhibition of DYRK4 (unknown origin)
[12] = molecular target: Eukaryotic elongation factor 2 kinase (Homo sapiens, UniProt O00418); assay: Inhibition of EEF2K (unknown origin)
[13] = molecular target: Dual specificity protein kinase CLK2 (Homo sapiens, UniProt P49760); assay: Inhibition of CLK2 (unknown origin)
[14] = molecular target: Serine/threonine-protein kinase MARK2 (Homo sapiens, UniProt Q7KZI7); assay: Inhibition of MARK2 (unknown origin)
Sequence of Serine/threonine-protein kinase MARK2 (Q7KZI7 whole entry): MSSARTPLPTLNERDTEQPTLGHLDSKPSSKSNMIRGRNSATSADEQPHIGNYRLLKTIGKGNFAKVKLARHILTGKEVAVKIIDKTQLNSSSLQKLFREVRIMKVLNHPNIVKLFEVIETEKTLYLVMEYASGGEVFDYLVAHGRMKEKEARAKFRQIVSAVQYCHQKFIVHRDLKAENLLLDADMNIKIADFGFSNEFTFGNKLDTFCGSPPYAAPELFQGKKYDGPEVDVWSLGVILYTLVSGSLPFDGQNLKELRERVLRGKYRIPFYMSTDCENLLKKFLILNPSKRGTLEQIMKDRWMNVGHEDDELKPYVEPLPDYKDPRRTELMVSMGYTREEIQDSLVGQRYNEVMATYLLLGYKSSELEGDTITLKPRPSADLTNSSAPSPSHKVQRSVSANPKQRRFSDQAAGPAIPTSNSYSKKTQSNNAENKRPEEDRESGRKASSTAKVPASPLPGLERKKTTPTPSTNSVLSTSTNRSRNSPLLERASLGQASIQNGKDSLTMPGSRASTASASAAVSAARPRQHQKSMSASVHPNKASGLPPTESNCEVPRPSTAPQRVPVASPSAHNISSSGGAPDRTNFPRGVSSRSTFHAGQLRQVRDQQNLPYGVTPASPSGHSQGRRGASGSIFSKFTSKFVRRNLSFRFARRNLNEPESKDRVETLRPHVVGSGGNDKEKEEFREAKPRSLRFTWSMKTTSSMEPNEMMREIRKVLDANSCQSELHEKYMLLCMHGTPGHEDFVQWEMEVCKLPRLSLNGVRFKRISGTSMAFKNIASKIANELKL

[15] = molecular target: T1, Macrophage colony-stimulating factor 1 receptor (Mus musculus); assay: In vivo inhibition of CSF1R in wildtype mouse assessed as number of Iba1 positive cells per FOV in subiculum at 1200 ppm administered as rodent chow starting from 1.5 months and measured after 7 months by immunolabeling based confocal microscopic analysis (reference value: 482 to 1085); assay type: functional; conditions: route po, time 5.5 months
[16] = Effect on Ctsd gene expression in 5XFAD mouse hippocampus at 1200 ppm administered as rodent chow starting from 1.5 months and measured after 7 months by RNA-Seq analysis (reference value: 230.675 to 384.375 RPKM); assay type: functional; conditions: route po, time 5.5 months, 4015 h
[17] = molecular target: Serine/threonine-protein kinase PAK 3 (Homo sapiens, UniProt O75914); assay: Inhibition of PAK3 (unknown origin)
[18] = molecular target: Serine/threonine-protein kinase Sgk1 (Homo sapiens, UniProt O00141); assay: Inhibition of SGK (unknown origin)
[19] = Prevention of Kcnq3 gene downregulation in 5XFAD mouse hippocampus assessed as percent change in Reads Per kilo base per Million mapped reads at 1200 ppm administered as rodent chow starting from 1.5 months and measured after 7 months by RNA-Seq analysis (reference value: 55.386 to 68.581 %); assay type: functional; conditions: route po, time 5.5 months, 4015 h
[20] = Effect on ccl6 gene expression in 5XFAD mouse cortex at 1200 ppm administered as rodent chow starting from 1.5 months and measured after 7 months by RNA-Seq analysis (reference value: 4.103 to 8.161 RPKM); assay type: functional; conditions: route po, time 5.5 months, 4015 h
Insulin receptor = Insulin receptor (Homo sapiens, UniProt P06213); assay: Inhibition of INSR (unknown origin)
[21] = molecular target: PI3-kinase p110-delta/p85-alpha (Homo sapiens, UniProt O00329); assay: Inhibition of PIK3CD/PIK3R1 (unknown origin); assay type: protein-complex assay
Sequence of PI3-kinase p110-delta/p85-alpha (P27986 whole entry): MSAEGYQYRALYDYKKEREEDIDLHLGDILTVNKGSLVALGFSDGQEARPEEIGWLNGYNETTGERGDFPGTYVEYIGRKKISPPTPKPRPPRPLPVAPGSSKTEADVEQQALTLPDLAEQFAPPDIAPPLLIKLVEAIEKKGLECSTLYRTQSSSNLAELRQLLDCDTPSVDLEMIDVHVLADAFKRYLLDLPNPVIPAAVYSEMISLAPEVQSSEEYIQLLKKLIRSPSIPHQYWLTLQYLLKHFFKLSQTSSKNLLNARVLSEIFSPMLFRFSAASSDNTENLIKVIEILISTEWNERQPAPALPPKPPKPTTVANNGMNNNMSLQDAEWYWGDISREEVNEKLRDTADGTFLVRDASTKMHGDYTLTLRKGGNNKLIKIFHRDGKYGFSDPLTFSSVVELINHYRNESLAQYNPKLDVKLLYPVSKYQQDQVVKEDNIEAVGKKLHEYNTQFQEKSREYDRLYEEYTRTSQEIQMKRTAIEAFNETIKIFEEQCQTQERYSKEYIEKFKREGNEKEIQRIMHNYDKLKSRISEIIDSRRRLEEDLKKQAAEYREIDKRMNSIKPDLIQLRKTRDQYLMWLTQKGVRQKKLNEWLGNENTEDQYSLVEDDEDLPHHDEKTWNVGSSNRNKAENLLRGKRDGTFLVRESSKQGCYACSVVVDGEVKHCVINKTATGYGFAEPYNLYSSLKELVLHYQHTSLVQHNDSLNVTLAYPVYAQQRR
Sequence of PI3-kinase p110-delta/p85-alpha (O00329 whole entry): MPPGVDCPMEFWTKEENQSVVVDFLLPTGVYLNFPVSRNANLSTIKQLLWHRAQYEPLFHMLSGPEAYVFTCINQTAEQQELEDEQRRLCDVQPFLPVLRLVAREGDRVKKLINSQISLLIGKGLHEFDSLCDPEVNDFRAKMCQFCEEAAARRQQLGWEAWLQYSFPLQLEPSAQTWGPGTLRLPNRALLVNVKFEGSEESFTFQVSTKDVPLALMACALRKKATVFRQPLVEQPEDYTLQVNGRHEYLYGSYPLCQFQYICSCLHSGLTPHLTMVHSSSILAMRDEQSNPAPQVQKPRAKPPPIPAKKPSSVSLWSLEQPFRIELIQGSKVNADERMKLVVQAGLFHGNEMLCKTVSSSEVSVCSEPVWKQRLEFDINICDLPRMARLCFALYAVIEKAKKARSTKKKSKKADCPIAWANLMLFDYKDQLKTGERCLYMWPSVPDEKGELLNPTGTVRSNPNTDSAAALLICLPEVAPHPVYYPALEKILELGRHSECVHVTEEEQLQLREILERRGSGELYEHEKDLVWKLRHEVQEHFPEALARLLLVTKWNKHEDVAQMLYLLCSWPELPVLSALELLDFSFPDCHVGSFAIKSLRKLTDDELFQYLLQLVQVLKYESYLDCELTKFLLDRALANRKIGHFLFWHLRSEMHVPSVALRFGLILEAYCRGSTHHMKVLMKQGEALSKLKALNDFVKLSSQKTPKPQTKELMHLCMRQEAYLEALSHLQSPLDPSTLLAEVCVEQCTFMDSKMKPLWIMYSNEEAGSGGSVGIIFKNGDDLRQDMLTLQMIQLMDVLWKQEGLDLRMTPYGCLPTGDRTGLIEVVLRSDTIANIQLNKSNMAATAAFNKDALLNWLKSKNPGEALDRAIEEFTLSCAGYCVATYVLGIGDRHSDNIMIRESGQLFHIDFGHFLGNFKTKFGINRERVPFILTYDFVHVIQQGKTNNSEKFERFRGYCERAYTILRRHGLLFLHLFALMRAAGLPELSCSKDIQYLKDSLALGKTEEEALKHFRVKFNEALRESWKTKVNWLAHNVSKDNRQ

[22] = Drug concentration in wildtype mouse plasma at 75 ppm administered as rodent chow starting from 1.5 months and measured after 5 months; assay type: ADME, cell-free; conditions: route po, time 3.5 months
Summary of the method: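 WT or 5xFAD mice were fed PLX3397 in AIN-76A chow at 600 ppm or 75 ppm from 1.5 to 5 months of age. Terminal brain and plasma drug concentrations were determined at study end.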

Question: Which results are given for COc1ncc(F)cc1CNc1ccc(Cc2c[nH]c3ncc(C)cc23)c(F)n1 [PLX-5622]?
Answer: Activity [1]: 63.951%; Flu intensity (Mus musculus [2]): 2.499 a.u.; pIC50 [3]: < 6.00; pIC50 [4]: < 6.00; pIC50 [5]: < 6.00; pIC50 [6]: < 6.00; pIC50 [7]: < 6.00; Flu intensity (Mus musculus [8]): 6.682 a.u.; Activity (Mus musculus [9]): 0.07; Activity [10]: > 99%; pIC50 [11]: < 6.00; pIC50 [12]: < 6.00; pIC50 [13]: < 6.00; pIC50 [14]: < 6.00; Activity [15]: 0; Activity [16]: 132.829 RPKM; pIC50 [17]: < 6.00; pIC50 [18]: < 6.00; Activity [19]: 68.859%; Activity [20]: 0.241 RPKM; pIC50 (Insulin receptor): < 6.00; pIC50 [21]: < 6.00

Question: With FC(F)(F)c1ccc(CNc2ccc(Cc3c[nH]c4ncc(Cl)cc34)cn2)cn1 [PEXIDARTINIB] as the compound, how does the concentration at 2555 h [22] read?
Answer: Its concentration at 2555 h is 12 µM.
